Experimental data as given in ChEMBL document CHEMBL4049410, “Novel benzimidazolyl tetrahydroprotoberberines: Design, synthesis, antimicrobial evaluation and multi-targeting exploration” (2017).
Values after ≈ are worked out from the molar mass of the structure shown.

Assays:
[1] = tested on: Bacillus subtilis; assay: Antibacterial activity against Bacillus subtilis after 24 hrs by two-fold serial dilution assay; assay type: functional
Procedure, shortened: (§1)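 Twofold serial broth dilution following NCCLS guidance, with Chloromycin, Norfloxacin and Fluconazole as positive controls. MIC in μM is the lowest concentration giving complete inhibition of visible bacterial or fungal growth.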

[2] = tested on: Candida albicans; assay: Antifungal activity against Candida albicans ATCC 76615 after 24 hrs by two-fold serial dilution assay; assay type: functional; procedure, shortened: as §1
[3] = tested on: Escherichia coli; assay: Antibacterial activity against Escherichia coli JM109 after 24 hrs by two-fold serial dilution assay; assay type: functional; procedure, shortened: as §1
[4] = tested on: Staphylococcus aureus; assay: Antibacterial activity against methicillin-resistant Staphylococcus aureus N315 after 24 hrs by two-fold serial dilution assay; assay type: functional
[5] = tested on: Micrococcus luteus; assay: Antibacterial activity against Micrococcus luteus ATCC 4698 after 24 hrs by two-fold serial dilution assay; assay type: functional, NCTC 2665; procedure, shortened: as §1
[6] = tested on: Saccharomyces cerevisiae; assay: Antifungal activity against Saccharomyces cerevisiae after 24 hrs by two-fold serial dilution assay; assay type: functional; procedure, shortened: as §1
[7] = tested on: Salmonella typhi; assay: Antibacterial activity against Bacillus typhi after 24 hrs by two-fold serial dilution assay; assay type: functional, Salmonella enterica subsp. enterica serovar Typhi
[8] = tested on: Cyberlindnera jadinii; assay: Antifungal activity against Candida utilis after 24 hrs by two-fold serial dilution assay; assay type: functional; procedure, shortened: as §1
[9] = tested on: Pichia norvegensis; assay: Antifungal activity against Candida mycoderma after 24 hrs by two-fold serial dilution assay; assay type: functional; procedure, shortened: as §1
[10] = tested on: Staphylococcus aureus; assay: Antibacterial activity against Staphylococcus aureus ATCC 25923 after 24 hrs by two-fold serial dilution assay; assay type: functional; procedure, shortened: as §1
[11] = tested on: Pseudomonas aeruginosa; assay: Antibacterial activity against Pseudomonas aeruginosa after 24 hrs by two-fold serial dilution assay; assay type: functional; procedure, shortened: as §1
[12] = tested on: Escherichia coli; assay: Antibacterial activity against Escherichia coli DH52 after 24 hrs by two-fold serial dilution assay; assay type: functional; procedure, shortened: as §1
[13] = tested on: Aspergillus flavus; assay: Antifungal activity against Aspergillus flavus after 24 hrs by two-fold serial dilution assay; assay type: functional; procedure, shortened: as §1
[14] = tested on: Shigella dysenteriae; assay: Antibacterial activity against Shigella dysenteriae after 24 hrs by two-fold serial dilution assay; assay type: functional
[15] = tested on: Proteus vulgaris; assay: Antibacterial activity against Bacillus proteus ATCC 13315 after 24 hrs by two-fold serial dilution assay; assay type: functional; procedure, shortened: as §1
[16] = Bacillus subtilis, 24 h, read-out: MIC
[17] = Candida albicans, ATCC 76615, 24 h, read-out: MIC
[18] = Escherichia coli, JM109, 24 h, read-out: MIC
[19] = Staphylococcus aureus, N315, 24 h, read-out: MIC
[20] = Micrococcus luteus, NCTC 2665, 24 h, read-out: MIC
[21] = Saccharomyces cerevisiae, 24 h, read-out: MIC
[22] = Salmonella enterica, 24 h, read-out: MIC
[23] = Williopsis jadinii, 24 h, read-out: MIC
[24] = Pichia norvegensis, 24 h, read-out: MIC
[25] = Staphylococcus aureus, ATCC 25923, 24 h, read-out: MIC
[26] = Pseudomonas aeruginosa, 24 h, read-out: MIC
[27] = Escherichia coli, DH52, 24 h, read-out: MIC
[28] = Aspergillus flavus, 24 h, read-out: MIC
[29] = Shigella dysenteriae, 24 h, read-out: MIC
[30] = Proteus vulgaris, ATCC 13315, 24 h, read-out: MIC

| SMILES | MIC [1, 16] | MIC [2, 17] | MIC [3, 18] | MIC [4, 19] | MIC [5, 20] | MIC [6, 21] | MIC [7, 22] | MIC [8, 23] | MIC [9, 24] | MIC [10, 25] | MIC [11, 26] | MIC [12, 27] | MIC [13, 28] | MIC [14, 29] | MIC [15, 30] | also measured |
| --- | --- | --- | --- | --- | --- | --- | --- | --- | --- | --- | --- | --- | --- | --- | --- | --- |
| COc1cc(-c2nc3ccccc3n2Cc2ccc(Cl)c(Cl)c2)c2c(c1O)CN1CCc3cc4c(cc3C1C2)OCO4 (stereo not given) | 22.2 µM (≈ 13.3 µg/mL) | 44.4 µM (≈ 26.7 µg/mL) | 44.4 µM (≈ 26.7 µg/mL) | 22.2 µM (≈ 13.3 µg/mL) | 107 µM (≈ 64 µg/mL) | 26.6 µM (≈ 16 µg/mL) | 53.3 µM (≈ 32 µg/mL) | 44.4 µM (≈ 26.7 µg/mL) | 53.3 µM (≈ 32 µg/mL) | 35.5 µM (≈ 21.3 µg/mL) | 35.5 µM (≈ 21.3 µg/mL) | 44.4 µM (≈ 26.7 µg/mL) | 88.8 µM (≈ 53.3 µg/mL) | 44.4 µM (≈ 26.7 µg/mL) | 22.2 µM (≈ 13.3 µg/mL) |  |
| COc1cc(-c2nc3ccccc3n2Cc2ccccc2Cl)c2c(c1O)CN1CCc3cc4c(cc3C1C2)OCO4 (stereo not given) | 188 µM (≈ 107 µg/mL) | 56.5 µM (≈ 32 µg/mL) | 4.7 µM (≈ 2.66 µg/mL) | 23.6 µM (≈ 13.4 µg/mL) | 23.6 µM (≈ 13.4 µg/mL) | 23.6 µM (≈ 13.4 µg/mL) | 37.7 µM (≈ 21.3 µg/mL) | 18.9 µM (≈ 10.7 µg/mL) | 47.1 µM (≈ 26.7 µg/mL) | 9.4 µM (≈ 5.32 µg/mL) | 23.6 µM (≈ 13.4 µg/mL) | 23.6 µM (≈ 13.4 µg/mL) | 11.8 µM (≈ 6.68 µg/mL) | 28.3 µM (≈ 16 µg/mL) | 47.1 µM (≈ 26.7 µg/mL) |  |
| CCCCCCCCn1c(-c2cc(OC)c(O)c3c2CC2c4cc5c(cc4CCN2C3)OCO5)nc2ccccc21 (stereo not given) | 57.8 µM (≈ 32 µg/mL) | 28.9 µM (≈ 16 µg/mL) | 116 µM (≈ 64 µg/mL) | 231 µM (≈ 128 µg/mL) | 48.2 µM (≈ 26.7 µg/mL) | 96.3 µM (≈ 53.3 µg/mL) | 24.1 µM (≈ 13.3 µg/mL) | 24.1 µM (≈ 13.3 µg/mL) | 4.8 µM (≈ 2.66 µg/mL) | 14.4 µM (≈ 7.97 µg/mL) | 38.5 µM (≈ 21.3 µg/mL) | 24.1 µM (≈ 13.3 µg/mL) | 28.9 µM (≈ 16 µg/mL) | 77.1 µM (≈ 42.7 µg/mL) | 9.6 µM (≈ 5.32 µg/mL) |  |
| COc1ccc2c(c1O)CN1CCc3cc4c(cc3C1C2)OCO4 (stereo not given) | 1570 µM (≈ 512 µg/mL) | 524 µM (≈ 171 µg/mL) | 656 µM (≈ 213 µg/mL) | 1310 µM (≈ 427 µg/mL) | 1570 µM (≈ 512 µg/mL) | 1570 µM (≈ 512 µg/mL) | 787 µM (≈ 256 µg/mL) | 1050 µM (≈ 341 µg/mL) | 164 µM (≈ 53.3 µg/mL) | 787 µM (≈ 256 µg/mL) | 787 µM (≈ 256 µg/mL) | 1570 µM (≈ 512 µg/mL) | 656 µM (≈ 213 µg/mL) | 1570 µM (≈ 512 µg/mL) | 1310 µM (≈ 427 µg/mL) |  |
| COc1cc(-c2nc3ccccc3n2Cc2ccc(Cl)cc2)c2c(c1O)CN1CCc3cc4c(cc3C1C2)OCO4 (stereo not given) |  |  |  |  |  |  |  |  |  |  |  |  |  |  |  | MIC [1]: 11.8 µM (≈ 6.68 µg/mL); MIC [2]: 23.6 µM (≈ 13.4 µg/mL); MIC [3]: 37.7 µM (≈ 21.3 µg/mL); MIC [4]: 18.9 µM (≈ 10.7 µg/mL); MIC [5]: 28.3 µM (≈ 16 µg/mL); MIC [6]: 14.1 µM (≈ 7.98 µg/mL); MIC [7]: 9.4 µM (≈ 5.32 µg/mL); MIC [8]: 11.8 µM (≈ 6.68 µg/mL); MIC [9]: 14.1 µM (≈ 7.98 µg/mL); MIC [10]: 9.4 µM (≈ 5.32 µg/mL); MIC [11]: 23.6 µM (≈ 13.4 µg/mL); MIC [12]: 56.5 µM (≈ 32 µg/mL); MIC [13]: 14.1 µM (≈ 7.98 µg/mL); MIC [14]: 18.9 µM (≈ 10.7 µg/mL); MIC [15]: 11.8 µM (≈ 6.68 µg/mL) |
| COc1ccc2cc3[n+](cc2c1OC)CCc1cc2c(cc1-3)OCO2 [BERBERINE] | 1150 µM | 918 µM | 1380 µM | 230 µM | 1380 µM | 287 µM | 459 µM | 574 µM | 287 µM | 1380 µM | 574 µM | 1150 µM | 1150 µM | 1150 µM | 688 µM |  |
| COc1cc(-c2nc3cc(Cl)ccc3[nH]2)c2c(c1O)CN1CCc3cc4c(cc3C1C2)OCO4 (stereo not given) | 717 µM (≈ 341 µg/mL) | 896 µM (≈ 427 µg/mL) | 896 µM (≈ 427 µg/mL) | 1080 µM (≈ 512 µg/mL) | 896 µM (≈ 427 µg/mL) | 896 µM (≈ 427 µg/mL) | 448 µM (≈ 213 µg/mL) | 717 µM (≈ 341 µg/mL) | 896 µM (≈ 427 µg/mL) | 1080 µM (≈ 512 µg/mL) | 359 µM (≈ 171 µg/mL) | 896 µM (≈ 427 µg/mL) | 1080 µM (≈ 512 µg/mL) | 1080 µM (≈ 512 µg/mL) | 896 µM (≈ 427 µg/mL) |  |
| CCCCCCCCCCCCn1c(-c2cc(OC)c(O)c3c2CC2c4cc5c(cc4CCN2C3)OCO5)nc2ccccc21 (stereo not given) | 35 µM (≈ 21.3 µg/mL) | 5.5 µM (≈ 3.35 µg/mL) | 26.2 µM (≈ 16 µg/mL) | 175 µM (≈ 107 µg/mL) | 105 µM (≈ 64 µg/mL) | 70 µM (≈ 42.7 µg/mL) | 8.7 µM (≈ 5.31 µg/mL) | 17.5 µM (≈ 10.7 µg/mL) | 3.3 µM (≈ 2.01 µg/mL) | 26.2 µM (≈ 16 µg/mL) | 17.5 µM (≈ 10.7 µg/mL) | 87.5 µM (≈ 53.4 µg/mL) | 43.8 µM (≈ 26.7 µg/mL) | 175 µM (≈ 107 µg/mL) | 5.5 µM (≈ 3.35 µg/mL) |  |
| COc1cc(-c2nc3ccccc3n2CCCCCCn2c3ccccc3c3ccccc32)c2c(c1O)CN1CCc3cc4c(cc3C1C2)OCO4.Cl (stereo not given) |  |  |  |  |  |  |  |  |  |  |  |  |  |  |  | MIC [1]: 704 µM; MIC [2]: 176 µM; MIC [3]: 469.3 µM; MIC [4]: 586.7 µM; MIC [5]: 293.3 µM; MIC [6]: 469.3 µM; MIC [7]: 73.3 µM; MIC [8]: 469.3 µM; MIC [9]: 352 µM; MIC [10]: 146.7 µM; MIC [11]: 469.3 µM; MIC [12]: 88 µM; MIC [13]: 293.3 µM; MIC [14]: 146.7 µM; MIC [15]: 88 µM |
